The target in data set [1] is T1, Fatty-acid amide hydrolase 1 (Homo sapiens) (UniProt O00519).
T1 sequence (whole entry): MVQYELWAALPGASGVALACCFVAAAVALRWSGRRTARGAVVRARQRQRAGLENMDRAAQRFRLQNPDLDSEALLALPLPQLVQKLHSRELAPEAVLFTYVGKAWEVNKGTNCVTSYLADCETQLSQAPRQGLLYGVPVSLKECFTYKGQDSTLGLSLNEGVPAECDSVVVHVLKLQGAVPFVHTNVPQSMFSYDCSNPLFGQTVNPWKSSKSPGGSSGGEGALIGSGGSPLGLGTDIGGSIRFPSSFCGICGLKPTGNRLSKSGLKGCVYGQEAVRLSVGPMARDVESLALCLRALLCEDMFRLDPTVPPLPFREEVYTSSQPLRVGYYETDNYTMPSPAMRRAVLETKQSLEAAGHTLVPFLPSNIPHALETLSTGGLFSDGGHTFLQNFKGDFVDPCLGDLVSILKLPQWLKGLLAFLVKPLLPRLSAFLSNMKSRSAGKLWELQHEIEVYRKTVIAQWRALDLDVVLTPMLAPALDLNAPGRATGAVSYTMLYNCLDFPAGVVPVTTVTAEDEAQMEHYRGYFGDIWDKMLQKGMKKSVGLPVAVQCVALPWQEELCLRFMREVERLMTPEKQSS
The data set is described as follows: Ratio of Kinact to Ki for human FAAH activity. In outline:
(§1)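 kinact/Ki determined against human and rat FAAH. Each value is the average of at least two independent determinations.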

The target in data set [2] is T2, Fatty-acid amide hydrolase 1 (Rattus norvegicus) (UniProt P97612).
T2 sequence (whole entry): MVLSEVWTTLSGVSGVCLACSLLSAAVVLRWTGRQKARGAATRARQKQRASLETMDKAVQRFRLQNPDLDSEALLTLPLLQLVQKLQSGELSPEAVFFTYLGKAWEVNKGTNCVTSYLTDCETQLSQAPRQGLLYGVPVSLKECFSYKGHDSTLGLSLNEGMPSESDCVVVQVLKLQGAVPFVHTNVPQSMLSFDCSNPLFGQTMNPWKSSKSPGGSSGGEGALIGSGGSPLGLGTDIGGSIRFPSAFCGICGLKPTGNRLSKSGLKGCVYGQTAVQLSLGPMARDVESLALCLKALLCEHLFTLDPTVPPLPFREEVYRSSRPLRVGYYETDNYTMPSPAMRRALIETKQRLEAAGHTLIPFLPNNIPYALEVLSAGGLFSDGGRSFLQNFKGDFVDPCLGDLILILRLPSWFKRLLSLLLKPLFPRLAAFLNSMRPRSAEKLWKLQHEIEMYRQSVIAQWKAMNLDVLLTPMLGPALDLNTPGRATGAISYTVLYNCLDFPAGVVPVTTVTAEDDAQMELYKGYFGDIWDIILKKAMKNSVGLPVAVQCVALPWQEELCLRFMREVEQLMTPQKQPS
Kind of data set: Ratio of Kinact to Ki for rat FAAH activity. In outline: as §1

For data set [3], the system named is Rattus norvegicus. The data set is described as follows: Inhibition of FAAH in rat CFA model at 3 mg/kg, po after 3 hrs. Format: functional. The settings on record: for minimal effective dose: read-out: MED.
Data set [4] deals with T1, Fatty-acid amide hydrolase 1 (Homo sapiens). The data set is described as follows: Inhibition of FAAH in human brain membrane using rhodamine-tagged fluorophosphonate probe at 100 uM by competitive activity-based protein profiling method. Format: cell membranes. In outline:
(§2)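 Competitive activity-based protein profiling against >200 human serine hydrolases, FAAH included. Compound tested at 100 µM in human brain membrane and soluble liver proteomes. Residual hydrolase activity labelled with a rhodamine-tagged fluorophosphonate probe.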

For data set [5] the target is unchanged. The data set is described as follows: Inhibition of FAAH in human liver proteomes using rhodamine-tagged fluorophosphonate probe at 100 uM by competitive activity-based protein profiling method. The method, boiled down:
as §2

The target of data set [6] is T3, Voltage-gated inwardly rectifying potassium channel KCNH2 (Homo sapiens, UniProt Q12809). The data set is described as follows: Displacement of dofetilide from ERG.
A short description of data set [7]: Inhibition of cytochrome P450. The class given is ADME.
The target in data set [8] is T3, Voltage-gated inwardly rectifying potassium channel KCNH2. Kind of data set: Inhibition of human ERG.
A further data set deals with Salmonella typhimurium. The data set is described as follows: Mutagenic activity in Salmonella Typhimurium by Ames test. Format: toxicity, organism-based. The note with it: salmonella enterica subsp. enterica serovar typhimurium.
The nature of data set [9]: Half life in rat CFA model at 3 mg/kg, po. The class given is ADME, organism-based. The settings on record: in vivo. Details: dose 3 mg/kg, route oral.
Data set [10] can be described thus: Clearance in rat CFA model at 3 mg/kg, po. The arrangement: dose 3 mg/kg, route oral. The note with it: in vivo. Format: ADME, organism-based. In outline:
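Rats in the CFA model screened at a single oral dose of 3 mpk. Plasma compound concentrations determined, including at 24 h. Clearance estimated from the 3 h and 24 h time points.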

Data set [11] has as its system Rattus norvegicus. The data set is described as follows: Volume of distribution at steady state in rat CFA model at 3 mg/kg, po. The class given is ADME, organism-based. Details: dose 3 mg/kg, route oral. The settings on record: in vivo.
A short description of data set [12]: Oral bioavailability in rat CFA model at 3 mg/kg. The class given is ADME, organism-based. The note with it: in vivo.
The nature of data set [13]: Half life in dog. The class given is ADME, organism-based, Canis lupus familiaris. The note with it: in vivo.
Data set [14] in a line: Clearance in dog. Format: ADME, organism-based, Canis lupus familiaris. The note with it: in vivo.
The nature of data set [15]: Volume of distribution at steady state in dog. Format: ADME, organism-based, Canis lupus familiaris. The note with it: in vivo, read-out: Vdss.
Data set [16] can be described thus: Oral bioavailability in dog. The class given is ADME, organism-based, Canis lupus familiaris. The note with it: in vivo.
The species entered for data set [17] is Rattus norvegicus. The data set is described as follows: Antiinflammatory activity against rat CFA model assessed as minimum effective dose after 4 hrs. Format: functional. The note with it: read-out: MED. In outline: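 CFA inflammatory pain model in rats given compound orally. Paw withdrawal threshold assessed with von Frey filaments 4 h post dose. N = 8 animals/group; significance versus vehicle by ANOVA/Dunnett's (p <0.05). Minimum efficacious dose defined as exposure giving >95% FAAH inhibition.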

Data set [18] has as its system Rattus norvegicus. The data set is described as follows: Inhibition of FAAH in rat CFA model leukocytes assessed as residual activity using 3H-anandamide as substrate at 0.3 mg/kg, po after 4 hrs. The class given is functional, organism-based. Details: dose 0.3 mg/kg. The method, boiled down: (§3)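 Rats with CFA-induced inflammatory pain dosed orally. Brain tissue and leukocytes collected 4 h post dose. Residual FAAH activity measured with 3H-anandamide as substrate. n = 4 animals/group. PK, biomarker and behavioural samples taken from the same animals.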

The subject of data set [19] is Rattus norvegicus. The data set is described as follows: Inhibition of FAAH in rat CFA model brain isolates assessed as residual activity using 3H-anandamide as substrate at 0.3 mg/kg, po after 4 hrs. The class given is functional, organism-based. The arrangement: dose 0.3 mg/kg. The method, boiled down:
as §3

Data set [20] can be described thus: Plasma concentration in rat CFA model at 3 mg/kg, po after 4 hrs. The class given is ADME, organism-based. The arrangement: dose 3 mg/kg, route oral. The method, boiled down:
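CFA rats given compound orally; plasma sampled 4 h post dose. Compound levels determined by LC/MS. n = 4 animals/group.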

For data set [21], the system named is Rattus norvegicus. The data set is described as follows: Inhibition of FAAH in orally dosed rat CFA model assessed as elevation of […]anandamide concentration in brain after 4 hrs. Format: functional, organism-based.
For data set [22], the system named is Rattus norvegicus. Kind of data set: Inhibition of FAAH in orally dosed rat CFA model assessed as elevation of […]anandamide concentration in plasma after 4 hrs. Format: functional, organism-based.
Data set [23] is described as follows: Genotoxicity in micronucleus.

SMILES strings stand for the structures. Active and inactive are the calls of the source.

T3 sequence (Q12809 whole entry): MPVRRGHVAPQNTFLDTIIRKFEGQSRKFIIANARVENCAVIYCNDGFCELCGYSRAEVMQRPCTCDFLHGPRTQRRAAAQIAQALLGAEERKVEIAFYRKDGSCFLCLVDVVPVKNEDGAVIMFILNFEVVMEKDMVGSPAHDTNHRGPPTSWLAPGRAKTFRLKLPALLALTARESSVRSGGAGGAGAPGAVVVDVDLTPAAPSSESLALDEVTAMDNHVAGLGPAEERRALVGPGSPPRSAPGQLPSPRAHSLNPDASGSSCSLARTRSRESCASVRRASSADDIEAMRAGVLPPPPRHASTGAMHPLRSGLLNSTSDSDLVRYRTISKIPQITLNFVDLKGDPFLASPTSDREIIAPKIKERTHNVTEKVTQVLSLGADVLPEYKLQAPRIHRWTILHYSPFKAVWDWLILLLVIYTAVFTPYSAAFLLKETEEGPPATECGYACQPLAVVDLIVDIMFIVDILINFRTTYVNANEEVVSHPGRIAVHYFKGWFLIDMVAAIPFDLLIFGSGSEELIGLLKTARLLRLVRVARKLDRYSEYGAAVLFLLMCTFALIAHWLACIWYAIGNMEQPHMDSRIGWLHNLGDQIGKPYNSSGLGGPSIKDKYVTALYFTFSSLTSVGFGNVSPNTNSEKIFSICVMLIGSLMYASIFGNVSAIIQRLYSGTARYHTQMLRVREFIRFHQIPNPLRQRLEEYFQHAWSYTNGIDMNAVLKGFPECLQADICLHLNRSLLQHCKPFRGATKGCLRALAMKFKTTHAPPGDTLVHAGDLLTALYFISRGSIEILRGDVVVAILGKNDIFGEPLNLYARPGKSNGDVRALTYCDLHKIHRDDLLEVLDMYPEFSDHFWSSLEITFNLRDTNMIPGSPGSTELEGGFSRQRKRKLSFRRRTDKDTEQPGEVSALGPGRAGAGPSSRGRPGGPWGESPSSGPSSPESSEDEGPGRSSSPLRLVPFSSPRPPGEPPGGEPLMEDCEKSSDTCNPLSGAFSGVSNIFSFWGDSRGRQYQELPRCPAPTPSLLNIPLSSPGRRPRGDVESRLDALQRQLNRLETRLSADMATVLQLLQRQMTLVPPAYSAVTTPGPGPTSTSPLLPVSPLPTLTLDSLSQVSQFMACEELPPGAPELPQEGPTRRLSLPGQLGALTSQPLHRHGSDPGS

In the case of `Cn1nnnc1NC(=O)N1CCC2(CC1)CC(c1cccc(C(F)(F)F)c1)C2`, the Ratio was found to be 12400 M⁻¹ s⁻¹ in data set [1] and 5750 M⁻¹ s⁻¹ in [2]. Moreover, in the data set with Rattus norvegicus [3], the “activity call (active/not active)” value was “Active”. Moreover, the minimal effective dose in the data set with Rattus norvegicus [3] amounted to 1 mg/kg. Further, the inhibition result in data set [4] and in data set [5] was “Active” throughout. Further, the “inhibition (INH)” value in [6] and in data set [7] was “Not Active” in each case.
`Cc1noc(NC(=O)N2CCC3(CC2)CC(c2ccc(F)c(Cl)c2)C3)c1C`: the Ratio in [1] stood at 4190 M⁻¹ s⁻¹; in [2] it was 5820 M⁻¹ s⁻¹. For the same molecule, the “activity call (active/not active)” value in the data set on Rattus norvegicus [3] was “Active”. Also, the minimal effective dose in the data set with Rattus norvegicus [3] and in the data set listed under Rattus norvegicus [17] was 0.3 mg/kg each time. The inhibition result (in [4]; in data set [5]; in the data set with Rattus norvegicus [18]; in the data set on Rattus norvegicus [19]) was “Active” in each case. Also, the “inhibition (INH)” value in data set [6], in data set [7] and in [8] was “Not Active” in each case. The Activity entry (with Salmonella typhimurium; in data set [23]) was “Non-toxic” in each case. The figures for the half-life in data set [9] and in [13] were 7.1 h and 7.8 h, respectively. In data set [10], this molecule gave a CL/F of 8.5 mL/min/kg. The same molecule registered a Vdss in the data set on Rattus norvegicus [11] of 3.4 L/kg. Further, the bioavailability in data set [12] was 53%; in [16], 33%. In [14], the clearance is 11.1 mL/min/kg. For the same molecule, the Vd in data set [15] is 5 L/kg. In addition, the concentration at 4 h in [20] turned out to be 459 nM. Further, the inhibition entry in the data set on Rattus norvegicus [21] and with Rattus norvegicus [22] was “Dose-dependent effect” each time.
`Cc1noc(NC(=O)N2CCC3(CC2)CC(c2cccc(OC(F)(F)F)c2)C3)c1C`: the values for the Ratio in [1] and in [2] were 2830 M⁻¹ s⁻¹ and 3860 M⁻¹ s⁻¹, respectively. In the data set with Rattus norvegicus [3], the “activity call (active/not active)” value was “Active”. Moreover, in the data set on Rattus norvegicus [3], the minimal effective dose amounted to 1 mg/kg. The inhibition entry in [4] and in data set [5] was “Active” in each case. In addition, the “inhibition (INH)” value in [6] and in [7] was “Not Active” throughout.

The record behind these values is ChEMBL document CHEMBL1914324, “Discovery of novel spirocyclic inhibitors of fatty acid amide hydrolase (FAAH). Part 2. Discovery of 7-azaspiro[3.5]nonane urea PF-04862853, an orally efficacious inhibitor of fatty acid amide hydrolase (FAAH) for pain” (Bioorg Med Chem Lett, 2011).
